# What was measured:
# [1] = Aqueous solubility of the compound; format: physicochemical
# [2] = Cytotoxicity against human A549 cells assessed as decrease in cell viability after 72 hrs by MTT assay; format: functional, cell-based; details: A549, 72 h
# In short: (§1)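 Cells kept in RPMI 1640 with 10% FBS at 37 °C, 5% CO2, passaged every 2-3 days; seeded at 5,000-7,000 cells/well and left 24 h. Compounds dissolved in 1% DMSO, diluted in fresh medium to 1, 4, 16 and 32 µM, added in sextuplicate; 72 h exposure. MTT added for 3-4 h, medium removed, DMSO added for 15 min at 37 °C, OD read at 540 nm.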
# [3] = Cytotoxicity against human NCI-H1975 cells assessed as decrease in cell viability after 72 hrs by MTT assay; format: functional, cell-based; details: NCI-H1975, 72 h; in short: as §1
# [4] = Cytotoxicity against human NCI-H460 cells assessed as decrease in cell viability after 72 hrs by MTT assay; format: functional, cell-based; details: NCI-H460, 72 h; in short: as §1
# [5] = Cytotoxicity against human HCC827 cells assessed as decrease in cell viability after 72 hrs by MTT assay; format: functional, cell-based; details: HCC827, 72 h; in short: as §1
# [6] = Cytotoxicity against human NCI-H460 cells assessed as cell growth at 10 uM after 48 hrs by SRB assay relative to control; format: functional; details: NCI-H460, 48 h, read-out: Activity
# [7] = Growth inhibition of human HOP92 cells after 48 hrs by SRB assay; format: functional; details: HOP-92, 48 h
# [8] = Growth inhibition of human NCI-H23 cells after 48 hrs by SRB assay; format: functional; details: NCI-H23, 48 h
# [9] = Growth inhibition of human A549 cells after 48 hrs by SRB assay; format: functional; details: A549, 48 h
# [10] = Growth inhibition of human EKVX cells after 48 hrs by SRB assay; format: functional
# [11] = Growth inhibition of human NCI-H322M cells after 48 hrs by SRB assay; format: functional; details: for CC50: read-out: LC50 (the source's name)
# [12] = Growth inhibition of human HOP62 cells after 48 hrs by SRB assay; format: functional; details: HOP-62, 48 h; for CC50: read-out: LC50 (the source's name)
# [13] = Growth inhibition of human NCI-H460 cells after 48 hrs by SRB assay; format: functional; details: NCI-H460, 48 h
# [14] = Growth inhibition of human NCI-H522 cells after 48 hrs by SRB assay; format: functional; details: NCI-H522, 48 h; for CC50: read-out: LC50 (the source's name)
# [15] = Cytotoxicity against human NCI-H322M cells assessed as cell growth at 10 uM after 48 hrs by SRB assay relative to control; format: functional; details: read-out: Activity
# [16] = Growth inhibition of human NCI-H226 cells after 48 hrs by SRB assay; format: functional; details: NCI-H226, 48 h
# [17] = Cytotoxicity against human A549 cells assessed as cell growth at 10 uM after 48 hrs by SRB assay relative to control; format: functional; details: A549, 48 h, read-out: Activity
# [18] = Cytotoxicity against human HOP62 cells assessed as cell growth at 10 uM after 48 hrs by SRB assay relative to control; format: functional; details: HOP-62, 48 h, read-out: Activity
# [19] = Cytotoxicity against human HOP92 cells assessed as cell growth at 10 uM after 48 hrs by SRB assay relative to control; format: functional; details: HOP-92, 48 h, read-out: Activity
# [20] = Cytotoxicity against human NCI-H226 cells assessed as cell growth at 10 uM after 48 hrs by SRB assay relative to control; format: functional; details: NCI-H226, 48 h, read-out: Activity
# [21] = Cytotoxicity against human NCI-H23 cells assessed as cell growth at 10 uM after 48 hrs by SRB assay relative to control; format: functional; details: NCI-H23, 48 h, read-out: Activity
# [22] = Cytotoxicity against human EKVX cells assessed as cell growth at 10 uM after 48 hrs by SRB assay relative to control; format: functional; details: read-out: Activity
Compound,solubility [1],IC50 [2],IC50 [3],IC50 [4],IC50 [5],growth at 10 µM [6],GI50 [7],TGI [7],TGI [8],GI50 [9],TGI [9],GI50 [10],TGI [10],GI50 [11],TGI [11],GI50 [12],TGI [12],GI50 [13],GI50 [14],TGI [14],further results
OCCCc1n(Cc2ccc3ccccc3c2)c2ccccc2[n+]1Cc1ccc2ccccc2c1.[Br-],< 500 µg/mL,10 µM,4 µM,4 µM,6 µM,18.4%,0.566 µM,3.1 µM,8.17 µM,6.97 µM,31.4 µM,3.68 µM,19.4 µM,2.15 µM,9.1 µM,2.32 µM,11.6 µM,2.43 µM,1.05 µM,3.95 µM,LC50 [7]: 69.1 µM; GI50 [8]: 1.65 µM; LC50 [8]: 56.8 µM; LC50 [9]: > 100 µM; LC50 [10]: 70.6 µM; CC50 [11]: 31.7 µM; CC50 [12]: 82.7 µM; LC50 [13]: 80.3 µM; TGI [13]: 9.57 µM; CC50 [14]: 84.4 µM; growth at 10 µM [15]: 49.9%; GI50 [16]: 2.23 µM; LC50 [16]: 99.6 µM; TGI [16]: 10.5 µM; growth at 10 µM [17]: 68.4%; growth at 10 µM [18]: 37.5%; growth at 10 µM [19]: -24.3%; growth at 10 µM [20]: 48.5%; growth at 10 µM [21]: 19%; growth at 10 µM [22]: 47.6%
[Cl-].c1ccc2nc(Cn3c[n+](Cc4ccc5ccccc5n4)c4ccccc43)ccc2c1,2400 µg/mL,10 µM,3 µM,4 µM,6 µM,32.4%,0.93 µM,4.3 µM,10.3 µM,11.6 µM,25.9 µM,5.7 µM,23.7 µM,3.68 µM,17.1 µM,2.97 µM,13.7 µM,2.8 µM,1.56 µM,9.72 µM,LC50 [7]: 25 µM; GI50 [8]: 1.47 µM; LC50 [8]: 49.4 µM; LC50 [9]: 58 µM; LC50 [10]: 72.1 µM; CC50 [11]: 43.5 µM; CC50 [12]: 41 µM; LC50 [13]: 41.8 µM; TGI [13]: 12.3 µM; CC50 [14]: 44.7 µM; growth at 10 µM [15]: 78.1%; GI50 [16]: 4.13 µM; LC50 [16]: 78.2 µM; TGI [16]: 20.4 µM; growth at 10 µM [17]: 54%; growth at 10 µM [18]: 53.8%; growth at 10 µM [19]: -8.16%; growth at 10 µM [20]: 37.1%; growth at 10 µM [21]: 32%; growth at 10 µM [22]: 74.7%
Cc1cc2c(cc1C)[n+](Cc1ccc3ccccc3n1)cn2Cc1ccc2ccccc2n1.[Cl-],1400 µg/mL,4 µM,< 1 µM,2 µM,3 µM,0.34%,0.484 µM,2 µM,3.53 µM,2.83 µM,13 µM,2.29 µM,11.1 µM,1.37 µM,8.62 µM,1.27 µM,3.13 µM,0.63 µM,0.704 µM,2.47 µM,LC50 [7]: 5.22 µM; GI50 [8]: 0.736 µM; LC50 [8]: 29.6 µM; LC50 [9]: 63.5 µM; LC50 [10]: 66 µM; CC50 [11]: 30.5 µM; CC50 [12]: 7.72 µM; LC50 [13]: 6.2 µM; TGI [13]: 2.21 µM; CC50 [14]: 6.89 µM; growth at 10 µM [15]: 36%; GI50 [16]: 1.59 µM; LC50 [16]: > 100 µM; TGI [16]: 4.01 µM; growth at 10 µM [17]: 30.4%; growth at 10 µM [18]: 4.38%; growth at 10 µM [19]: -27.3%; growth at 10 µM [20]: 9.61%; growth at 10 µM [21]: 1.58%; growth at 10 µM [22]: 39.6%
Cc1cc2c(cc1C)[n+](Cc1ccc3ccccc3c1)cn2Cc1ccc2ccccc2c1.[Br-],< 500 µg/mL,3 µM,2 µM,2 µM,2 µM,-76.8%,0.587 µM,2.53 µM,2.28 µM,1.42 µM,2.95 µM,1.37 µM,2.88 µM,1.14 µM,2.42 µM,1.03 µM,2.47 µM,0.662 µM,1.25 µM,2.99 µM,GI50 [8]: 0.872 µM; growth at 10 µM [15]: -8.28%; GI50 [16]: 1.39 µM; TGI [16]: 3.42 µM; growth at 10 µM [17]: -71.3%; growth at 10 µM [18]: -73%; growth at 10 µM [19]: -80.8%; growth at 10 µM [20]: -25.5%; growth at 10 µM [21]: -71.8%; growth at 10 µM [22]: -64.3%
Cc1n(Cc2ccc3ccccc3c2)c2ccccc2[n+]1Cc1ccc2ccccc2c1.[Br-],< 500 µg/mL,4 µM,2 µM,3 µM,4 µM,-73.9%,0.0317 µM,2.06 µM,2.76 µM,1.76 µM,3.4 µM,1.78 µM,4.08 µM,1.56 µM,3 µM,1.69 µM,3.24 µM,1.47 µM,0.036 µM,2.27 µM,LC50 [7]: 5.03 µM; LC50 [9]: 6.55 µM; CC50 [11]: 5.78 µM; TGI [13]: 3.02 µM; growth at 10 µM [15]: 9.37%; GI50 [16]: 1.44 µM; TGI [16]: 3.2 µM; growth at 10 µM [17]: 8.96%; growth at 10 µM [18]: -62%; growth at 10 µM [19]: -68.2%; growth at 10 µM [20]: -9.12%; growth at 10 µM [21]: -29.5%; growth at 10 µM [22]: 9.57%

# Continued, in another order:
solubility [1],Compound,IC50 [2],IC50 [3],IC50 [4],IC50 [5],growth at 10 µM [6],GI50 [7],TGI [7],TGI [8],GI50 [9],TGI [9],GI50 [10],TGI [10],GI50 [11],TGI [11],GI50 [12],TGI [12],GI50 [13],GI50 [14],TGI [14],further results
1000 µg/mL,COCCOCCOCc1n(Cc2ccc3ccccc3c2)c2cc(C)c(C)cc2[n+]1Cc1ccc2ccccc2c1.[Br-],2 µM,< 1 µM,< 1 µM,2 µM,,,,,,,,,,,,,,,,
< 500 µg/mL,COc1ccc2c(c1)n(Cc1ccc3ccccc3c1)c[n+]2Cc1ccc2ccccc2c1.[Br-],6 µM,2 µM,4 µM,4 µM,,,,,,,,,,,,,,,,
< 500 µg/mL,O=C(OCc1ccc2ccccc2c1)c1ccc2c(c1)n(Cc1ccc3ccccc3c1)c[n+]2Cc1ccc2ccccc2c1.[Br-],7 µM,4 µM,4 µM,7 µM,,,,,,,,,,,,,,,,
< 500 µg/mL,Cl.O=C(O)c1ccc2c(c1)n(Cc1ccc3ccccc3c1)c[n+]2Cc1ccc2ccccc2c1.[Br-],12 µM,23 µM,16 µM,> 30 µM,,,,,,,,,,,,,,,,
< 500 µg/mL,OCCCc1n(Cc2ccc3ccccc3n2)c2ccccc2[n+]1Cc1ccc2ccccc2c1.[Br-],12 µM,3 µM,4 µM,11 µM,,,,,,,,,,,,,,,,
< 500 µg/mL,COC(=O)Cc1n(Cc2ccc3ccccc3c2)c2ccccc2[n+]1Cc1ccc2ccccc2c1.[Br-],8 µM,6 µM,7 µM,8 µM,,,,,,,,,,,,,,,,
< 500 µg/mL,O=C(O)c1cc2c(cc1C(=O)O)[n+](Cc1ccc3ccccc3c1)cn2Cc1ccc2ccccc2c1.[Cl-],> 30 µM,> 30 µM,> 30 µM,> 30 µM,,,,,,,,,,,,,,,,
< 500 µg/mL,O=C(O)CCc1n(Cc2ccc3ccccc3c2)c2ccccc2[n+]1Cc1ccc2ccccc2c1.[Cl-],> 30 µM,> 30 µM,> 30 µM,> 30 µM,,,,,,,,,,,,,,,,

# — ChEMBL document CHEMBL3868630, “Synthesis, anti-proliferative activity, SAR study, and preliminary in vivo toxicity study of substituted N,N'-bis(arylmethyl)benzimidazolium salts against a panel of non-small cell lung cancer cell lines” (Bioorg Med Chem, 2017)
